# According to PMC9177108 (The Oncologist, 2022):
# Tests used:
# [1] = test system: patients with recurrent and metastatic nasopharyngeal carcinoma (RM-NPC); assay: Safety and tolerability; format: in vivo, human
# Summary of the method: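 Safety was the primary endpoint, assessed separately in two randomised arms of pretreated RM-NPC patients given test compound 10 mg orally: daily on a 4-week cycle, or 3 weeks on/1 week off. Adverse events were graded by CTCAE version 4.03. The safety set comprised patients who took at least one dose. TEAEs and TRAEs, including those leading to dose reduction, interruption or discontinuation, were tabulated per arm.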
# [2] = test system: patients with recurrent and metastatic nasopharyngeal carcinoma (RM-NPC); assay: Antitumor efficacy; format: in vivo, human; conditions: for time to response: radiologic assessment every 8 weeks
# Summary of the method: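 Patients with pretreated RM-NPC were randomised to two arms, each evaluated separately (10 per arm). Both arms took test compound 10 mg orally daily: intermittent arm 3 weeks on/1 week off, continuous arm daily on a 4-week cycle. The investigator assessed response by RECIST 1.1. ORR was CR or PR as best overall response. DCR was confirmed CR, confirmed PR or SD lasting ≥4 weeks from randomisation.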
# [3] = continuous arm (10 mg p.o. daily, 4-week cycle), n = 10
# [4] = intermittent arm (10 mg p.o., 3 weeks on/1 week off), n = 10
# [5] = intermittent arm, n = 10, listed as lucitanib
smiles,measurement,setting,value
CNC(=O)c1cccc2cc(Oc3ccnc4cc(OCC5(N)CC5)c(OC)cc34)ccc12 [Lucitanib],serious TRAEs,"[1]; all patients, both arms",No patients experienced serious TRAEs
same,patients with Grade ≥3 related TEAEs,"[1]; all patients, both arms (7/20)",35%
same,TRAE: Hypothyroidism,[1]; continuous arm,60%
same,grade ≥3 TRAE: decreased platelet count,[1]; continuous arm,10%
same,grade ≥3 TRAE: hypertension,[1]; continuous arm,30%
same,grade ≥3 TRAE: increased AST,[1]; continuous arm,10%
same,grade ≥3 TRAE: proteinuria,[1]; continuous arm,20%
same,patients with at least one treatment-related AE (TRAE),[1]; continuous arm,One hundred
same,patients with Grade ≥3 related TEAEs,[1]; continuous arm (5/10),50%
same,patients with Grade ≥3 related TRAEs,[1]; continuous arm (5/10),50%
same,Drug-related AE: Cough,"[1]; continuous arm, n = 10",2 (20.0) n (%)
same,Drug-related AE: Diarrhea,"[1]; continuous arm, n = 10",3 (30.0) n (%)
same,Drug-related AE: Epistaxis,"[1]; continuous arm, n = 10",5 (50.0) n (%)
same,Drug-related AE: Free thyroxine decreased,"[1]; continuous arm, n = 10",3 (30.0) n (%)
same,Drug-related AE: Hypertension,"[1]; continuous arm, n = 10",10 (100.0) n (%)
same,Drug-related AE: Hypochloremia,"[1]; continuous arm, n = 10",3 (30.0) n (%)
same,Drug-related AE: Platelet count decreased,"[1]; continuous arm, n = 10",3 (30.0) n (%)
same,Drug-related AE: Proteinuria,"[1]; continuous arm, n = 10",10 (100.0) n (%)
same,Drug-related AE: Skin rash,"[1]; continuous arm, n = 10",3 (30.0) n (%)
same,Drug-related AE: TSH increased,"[1]; continuous arm, n = 10",3 (30.0) n (%)
same,Drug-related adverse events: All,"[1]; continuous arm, n = 10",10 (100.0) n (%)
same,Grade ≥3 TEAE,"[1]; continuous arm, n = 10",5 (50) n (%)
same,Grade ≥3 TRAE,"[1]; continuous arm, n = 10",5 (50) n (%)
same,Serious TRAE,"[1]; continuous arm, n = 10",0 n (%)
same,TRAE lead to dose discontinuation,"[1]; continuous arm, n = 10",0 n (%)
same,TRAE lead to dose interruption,"[1]; continuous arm, n = 10",5 (50) n (%)
same,TRAE: Hypothyroidism,[1]; intermittent arm,50%
same,grade ≥3 TRAE: decreased platelet count,[1]; intermittent arm,0%
same,grade ≥3 TRAE: hypertension,[1]; intermittent arm,0%
same,grade ≥3 TRAE: increased AST,[1]; intermittent arm,0%
same,grade ≥3 TRAE: proteinuria,[1]; intermittent arm,0%
same,patients with at least one treatment-related AE (TRAE),[1]; intermittent arm,90%
same,Drug-related AE: AST increased,"[1]; intermittent arm, n = 10",0 n (%)
same,Drug-related AE: Backache,"[1]; intermittent arm, n = 10",0 n (%)
same,Drug-related AE: Cough,"[1]; intermittent arm, n = 10",3 (30.0) n (%)
same,Drug-related AE: Diarrhea,"[1]; intermittent arm, n = 10",0 n (%)
same,Drug-related AE: Free thyroxine decreased,"[1]; intermittent arm, n = 10",1 (10.0) n (%)
same,Drug-related AE: Hypochloremia,"[1]; intermittent arm, n = 10",1 (10.0) n (%)
same,Drug-related AE: Hypothyroidism,"[1]; intermittent arm, n = 10",5 (50.0) n (%)
same,Drug-related AE: Platelet count decreased,"[1]; intermittent arm, n = 10",1 (10.0) n (%)
same,Drug-related AE: Proteinuria,"[1]; intermittent arm, n = 10",5 (50.0) n (%)
same,Drug-related AE: Serum creatinine (Scr) increased,"[1]; intermittent arm, n = 10",1 (10.0) n (%)
same,Drug-related AE: Skin rash,"[1]; intermittent arm, n = 10",0 n (%)
same,Drug-related AE: TSH increased,"[1]; intermittent arm, n = 10",1 (10.0) n (%)
same,Drug-related AE: Weight loss,"[1]; intermittent arm, n = 10",0 n (%)
same,Grade ≥3 TEAE,"[1]; intermittent arm, n = 10",2 (20) n (%)
same,Grade ≥3 TRAE,"[1]; intermittent arm, n = 10",0 n (%)
same,Serious TRAE,"[1]; intermittent arm, n = 10",0 n (%)
same,TRAE lead to dose discontinuation,"[1]; intermittent arm, n = 10",1 (10) n (%)
same,TRAE lead to dose interruption,"[1]; intermittent arm, n = 10",2 (20) n (%)
same,TRAE lead to dose reduction,"[1]; intermittent arm, n = 10",0 n (%)
same,duration of response,"[2]; all three responders, both arms",more than 1 year
same,time to response,[2]; all three responders,observed by the first evaluation
same,time to response,"[2]; all three responders, listed as lucitanib",at the first evaluation
same,Best response PR,[2]; [3],n = 2 (20%) n (%)
same,Response assessment CR,[2]; [3],n = 0 (0%) n (%)
same,Best response PR,"[2]; continuous arm (10 mg p.o. daily, 4-week cycle), n = 10, listed as lucitanib",2 (20) n (%)
same,Best response PD,"[2]; continuous arm, n = 10",1 (10) n (%)
same,Best response SD,"[2]; continuous arm, n = 10",7 (70) n (%)
same,DCR,"[2]; continuous arm, n = 10",90%
same,ORR,"[2]; continuous arm, n = 10",20%
same,Response assessment OTHER,"[2]; continuous arm, n = 10",n = 0 (0%) n (%)
same,median PFS,"[2]; continuous arm, n = 10, 90% CI 3.5 to NE",3.73 months
same,Best response PR,[2]; [4],1 (10) n (%)
same,Response assessment CR,[2]; [4],n = 0 (0%) n (%)
same,Best response SD,"[2]; intermittent arm, n = 10",n = 5 (50%) n (%)
same,median PFS,"[2]; intermittent arm, n = 10, 90% CI 1.74 to 7.36",3.68 months
same,Best response PD,[2]; [5],3 (30) n (%)
same,Best response SD,[2]; [5],5 (50) n (%)
same,DCR,[2]; [5],60%
same,ORR,[2]; [5],10%
same,"sustained response, patients still on treatment",[2]; two responders still on treatment at last follow-up,> 3 years
